ChEMBL document CHEMBL3271953, “Bridged aminotetralins. 4. Resolution of potent analgesics of the bridged aminotetralin type” (J Med Chem, 1976)
Calls of active or inactive are those of the source.

Assays:
Rattus norvegicus [1] = assay: Analgesic activity in Charles River rat at 20 mg/kg, po by tail flick test; type: functional, organism-based; set-up: dose 20 mg/kg
Rattus norvegicus [2] = assay: Analgesic activity in ip dosed Charles River rat by tail flick test; type: functional
Procedure, shortened: (§1)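 D'Amour-Smith rat tail-flick test. Compounds were given ip, im or po, and analgesic ED50 was derived. Doses are expressed as mg of base per kg and given as the hydrochloride or hydrobromide salt or as the free base. Some ED50s rest on two doses only.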

Rattus norvegicus [3] = assay: Analgesic activity in im dosed Charles River rat by tail flick test; type: functional; procedure, shortened: as §1
Rattus norvegicus [4] = assay: Analgesic activity in po dosed Charles River rat by tail flick test; type: functional; procedure, shortened: as §1
Rattus norvegicus [5] = assay: Ratio of morphine ED50 to compound ED50 for analgesic activity in po dosed Charles River rat by tail flick test; type: functional
Rattus norvegicus [6] = species: Rattus norvegicus; assay: Ratio of morphine ED50 to compound ED50 for analgesic activity in Charles River rat by tail flick test; type: functional
[7] = Acute toxicity in po dosed rat; type: organism-based; settings: in vivo
Procedure, shortened: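 Acute toxicity in rats after oral dosing, expressed as an LD50 in mg/kg.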

Rhesus monkey [8] = assay: Narcotic antagonism activity in morphine-dependent rhesus monkey assessed as precipitation of withdrawal symptoms at 0.5 to 1 mg/kg, im; type: functional, organism-based; settings: Macaca mulatta
Rhesus monkey [9] = assay: Narcotic antagonism activity in morphine-dependent rhesus monkey assessed as precipitation of withdrawal symptoms at 1 mg/kg, im measured for 10 hrs; type: functional, organism-based; set-up: dose 1 mg/kg; settings: Macaca mulatta
Rhesus monkey [10] = assay: Analgesic activity in monkey assessed as increase in shock threshold at 0.06 mg/kg, im; type: functional, organism-based; set-up: dose 0.06 mg/kg; settings: Macaca mulatta
Rhesus monkey [11] = assay: Analgesic activity in po dosed monkey assessed as increase in shock threshold; type: functional, organism-based; settings: Macaca mulatta
[12] = Rattus norvegicus, Charles River, Tail, ip, read-out: ED50
[13] = Rattus norvegicus, Charles River, Tail, im, read-out: ED50
[14] = Rattus norvegicus, Charles River, Tail, po, read-out: ED50

Row | Structure (SMILES) | ED50 (Rattus norvegicus [2]) [mg/kg] | ED50 (Rattus norvegicus [3]) [mg/kg] | ED50 (Rattus norvegicus [4]) [mg/kg] | further results
1 | CC[C@@]12CCCCCC(Cc3ccc(OC)cc31)[C@@H]2N (mixture of isomers) |  |  |  | Activity (Rattus norvegicus [1]): Active
2 | CC[C@@]12CC/C=C\CC(Cc3ccc(O)cc31)[C@@H]2N.Cl (stereo in doubt; (-)-4) | 9 | 4 |  | 
3 | COc1ccc2c(c1)[C@@]1(C)CCCCCC(C2)[C@@H]1N.Cl (mixture of isomers) | 4.88 |  |  | 
4 | CC[C@@]12CCCCCC(Cc3ccc(OC)cc31)[C@@H]2N.Cl (mixture of isomers) | 3.5 | 12 |  | 
5 | CN1CC[C@]23c4c5ccc(O)c4O[C@H]2[C@@H](O)C=C[C@H]3[C@H]1C5 [MORPHINE] |  |  |  | ED50 (Rattus norvegicus [2]; [12]): 4.43 mg/kg; ED50 (Rattus norvegicus [3]; [13]): 1.57 mg/kg; ED50 (Rattus norvegicus [4]; [14]): 15.9 mg/kg
6 | C[C@@]12CCCCCC(Cc3ccc(OC(=O)C4CC4)cc31)[C@@H]2N.Cl |  |  |  | ED50 (Rattus norvegicus [2]; [12]): 1.5 mg/kg; ED50 (Rattus norvegicus [3]; [13]): 0.45 mg/kg
7 | CC[C@@]12CC/C=C\CC(Cc3ccc(OC)cc31)[C@@H]2N.Cl (mixture of isomers) | 4.2 |  |  | 
8 | CC[C@@]12CC/C=C\CC(Cc3ccc(OC)cc31)[C@@H]2N.Cl (stereo in doubt; (-)-3) | >6.25 |  |  | 
9 | Br.C[C@@]12CCCCCC(Cc3ccc(O)cc31)[C@@H]2N (mixture of isomers) | 1.11 | 0.45 | 10 | 
10 | CC[C@@]12CC/C=C\CC(Cc3ccc(O)cc31)[C@@H]2N.Cl (mixture of isomers) | 1.75 |  |  | 
11 | Br.C[C@@]12CCCCCC(Cc3ccc(O)cc31)[C@@H]2N (stereo in doubt; (-)-6) | 0.53 | 0.12 | 2.05 | Ratio ED50 (Rattus norvegicus [5]): 8; Ratio ED50 (Rattus norvegicus [6]): <=15; LD50 [7]: 200 mg/kg
12 | CC[C@@]12CCCCCC(Cc3ccc(OC)cc31)[C@@H]2N.Cl (stereo in doubt; (+)-1) | 10 | 10 | 30 | 
13 | COc1ccc2c(c1)[C@@]1(C)CCCCCC(C2)[C@@H]1N.Cl (stereo in doubt; (-)-5) | 2 |  |  | ED50 (Rattus norvegicus [3]; [13]): 4.5 mg/kg; ED50 (Rattus norvegicus [4]; [14]): 3.5 mg/kg
14 | CC[C@@]12CC/C=C\CC(Cc3ccc(O)cc31)[C@@H]2N.Cl (stereo in doubt; (+)-4) | 0.8 | 0.195 |  | ED50 (Rattus norvegicus [4]; [14]): 5 mg/kg; Ratio ED50 (Rattus norvegicus [6]): <=15
15 | CC[C@@]12CCCCCC(Cc3ccc(O)cc31)[C@@H]2N (mixture of isomers) | 3.7 | 0.25 | 10 | 
16 | C[C@@]12CCCCCC(Cc3ccc(O)cc31)[C@@H]2N (stereo in doubt; (-)-6) |  |  |  | Activity (Rhesus monkey [8]): Active; Activity (Rhesus monkey [9]): Active; Activity (Rhesus monkey [10]): Active; Activity (Rhesus monkey [11]): Dose-dependent effect
17 | CC[C@@]12CCCCCC(Cc3ccc(O)cc31)[C@@H]2N (stereo in doubt; (+)-2) | 7.5 | 2 | 80 | 
18 | CC[C@@]12CCCCCC(Cc3ccc(OC)cc31)[C@@H]2N.Cl (stereo in doubt; (-)-1) | 3.3 | 3.5 | 7.5 | 
19 | COc1ccc2c(c1)[C@@]1(C)CCCCCC(C2)[C@@H]1N.Cl (stereo in doubt; (+)-5) | >25 |  |  | 
20 | CC[C@@]12CCCCCC(Cc3ccc(O)cc31)[C@@H]2N (stereo in doubt; (-)-2) | 0.5 | 0.1 | 3.5 | Ratio ED50 (Rattus norvegicus [6]): <=15
21 | CC[C@@]12CC/C=C\CC(Cc3ccc(OC)cc31)[C@@H]2N.Cl (stereo in doubt; (+)-3) |  |  |  | ED50 (Rattus norvegicus [2]; [12]): 3.75 mg/kg; ED50 (Rattus norvegicus [3]; [13]): 12.5 mg/kg
22 | Br.C[C@@]12CCCCCC(Cc3ccc(O)cc31)[C@@H]2N (stereo in doubt; (+)-6) | >100 | 95 |  | 
